Legend:
Assay type in all cases: functional
SN12C = experiment: Cytotoxicity against human SN12C cells after 48 hrs by SRB assay
In short: (§1)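 NCI 60-cell-line panel of human tumour lines from nine cancer types. Continuous 48 h exposure at five 10-fold dilutions from 10^-4 to 10^-8 M, with 5-FU as positive control. SRB protein stain read spectrophotometrically at time zero, untreated control and each concentration. GI50, TGI and LC50 were derived from the [(Ti−Tz)/(C−Tz)]×100 growth relations, and out-of-range values are given as > or < the tested limits.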

NCI-H226 = experiment: Growth inhibition of human NCI-H226 cells assessed as cell growth at 10^-5 M after 48 hrs by SRB assay; settings: NCI-H226, 48 h, read-out: Activity
SF-268 = experiment: Cytotoxicity against human SF268 cells after 48 hrs by SRB assay; settings: SF-268, 48 h; in short: as §1
SNB-19 [1] = experiment: Growth inhibition of human SNB19 cells assessed as cell growth at 10^-6 M after 48 hrs by SRB assay; settings: SNB-19, 48 h, read-out: Activity
[2] = Growth inhibition of human EKVX cells assessed as cell growth at 10^-8 M after 48 hrs by SRB assay; settings: read-out: Activity
PC-3 = experiment: Growth inhibition of human PC3 cells assessed as cell growth at 10^-5 M after 48 hrs by SRB assay; settings: PC-3, 48 h, read-out: Activity
MDA-MB-231 [3] = experiment: Growth inhibition of human MDA-MB-231 cells assessed as cell growth at 10^-6 M after 48 hrs by SRB assay; settings: MDA-MB-231, 48 h, read-out: Activity
SK-OV-3 = experiment: Cytotoxicity against human SKOV3 cells after 48 hrs by SRB assay; settings: SK-OV-3, 48 h; in short: as §1
SW-620 = experiment: Growth inhibition of human SW620 cells assessed as cell growth at 10^-8 M after 48 hrs by SRB assay; settings: SW-620, 48 h, read-out: Activity
[4] = Cytotoxicity against human UO31 cells after 48 hrs by SRB assay; settings: UO-31, 48 h
In short: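 NCI 60-cell-line panel, 48 h continuous exposure to five 10-fold dilutions from 10^-4 to 10^-8 M. SRB protein staining was read spectrophotometrically, with time-zero, untreated-control and treated absorbances. GI50, TGI and LC50 were derived from the percentage-growth formulas. Values outside the tested range are expressed as more or less than the maximum or minimum concentration.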

DU-145 = experiment: Cytotoxicity against human DU145 cells after 48 hrs by SRB assay; settings: DU-145, 48 h; in short: as §1
T47D = experiment: Growth inhibition of human T47D cells assessed as cell growth at 10^-5 M after 48 hrs by SRB assay; settings: read-out: Activity
[5] = Cytotoxicity against human OVCAR5 cells after 48 hrs by SRB assay; settings: OVCAR-5, 48 h; in short: as §1
[6] = Growth inhibition of human OVCAR8 cells assessed as cell growth at 10^-7 M after 48 hrs by SRB assay; settings: OVCAR-8, 48 h, read-out: Activity
[7] = Growth inhibition of human SF295 cells assessed as cell growth at 10^-4 M after 48 hrs by SRB assay; settings: SF-295, 48 h, read-out: Activity
NCI-H460 = experiment: Growth inhibition of human NCI-H460 cells assessed as cell growth at 10^-7 M after 48 hrs by SRB assay; settings: NCI-H460, 48 h, read-out: Activity
[8] = Growth inhibition of human OVCAR4 cells assessed as cell growth at 10^-6 M after 48 hrs by SRB assay; settings: OVCAR-4, 48 h, read-out: Activity
[9] = Growth inhibition of human SF295 cells assessed as cell growth at 10^-7 M after 48 hrs by SRB assay; settings: SF-295, 48 h, read-out: Activity
K562 = experiment: Growth inhibition of human K562 cells assessed as cell growth at 10^-6 M after 48 hrs by SRB assay; settings: K562, 48 h, read-out: Activity
U-251 = experiment: Growth inhibition of human U251 cells assessed as cell growth at 10^-7 M after 48 hrs by SRB assay; settings: U-251, 48 h, read-out: Activity
SNB-75 [10] = experiment: Growth inhibition of human SNB75 cells assessed as cell growth at 10^-7 M after 48 hrs by SRB assay; settings: SNB-75, 48 h, read-out: Activity
MDA-MB-231 [11] = experiment: Cytotoxicity against human MDA-MB-231 cells after 48 hrs by SRB assay; settings: MDA-MB-231, 48 h; in short: as §1
IGROV-1 [12] = experiment: Growth inhibition of human IGROV1 cells assessed as cell growth at 10^-7 M after 48 hrs by SRB assay; settings: IGROV-1, 48 h, read-out: Activity
[13] = Growth inhibition of human MOLT4 cells assessed as cell growth at 10^-5 M after 48 hrs by SRB assay; settings: MOLT-4, 48 h, read-out: Activity
RPMI-8226 = experiment: Growth inhibition of human RPMI8226 cells assessed as cell growth at 10^-6 M after 48 hrs by SRB assay; settings: RPMI-8226, 48 h, read-out: Activity
SNB-75 [14] = experiment: Growth inhibition of human SNB75 cells assessed as cell growth at 10^-4 M after 48 hrs by SRB assay; settings: SNB-75, 48 h, read-out: Activity
IGROV-1 [15] = experiment: Growth inhibition of human IGROV1 cells assessed as cell growth at 10^-8 M after 48 hrs by SRB assay; settings: IGROV-1, 48 h, read-out: Activity
[16] = Growth inhibition of human SF295 cells assessed as cell growth at 10^-6 M after 48 hrs by SRB assay; settings: SF-295, 48 h, read-out: Activity
SNB-19 [17] = experiment: Growth inhibition of human SNB19 cells assessed as cell growth at 10^-7 M after 48 hrs by SRB assay; settings: SNB-19, 48 h, read-out: Activity
[18] = read-out: LC50 (the source's name)
[19] = read-out: pLC50 (the source's name) (converted)

In the case of `Cc1ccc(-c2nc3ccc(Cl)cc3c(=O)n2/N=C/c2ccccc2)cc1`, the GI50 (SN12C; read-out: GI50) is reported as 11.8 µM, the CC50 (SN12C; [18]) is reported as > 100 µM and the TGI (SN12C; read-out: TGI) is reported as > 100 µM. The GI50 (SN12C; read-out: pGI50 (converted)) was 11.7 µM, the CC50 (SN12C; [19]) was > 100 µM and the TGI (SN12C; read-out: pTGI) was > 100 µM. For the same molecule, the growth at 10 µM (NCI-H226) was 38%, the GI50 (SF-268; read-out: GI50) was 9.98 µM and the CC50 (SF-268; [18]) was > 100 µM. For the same molecule, the TGI (SF-268; read-out: TGI) was > 100 µM, the GI50 (SF-268; read-out: pGI50 (converted)) was 10 µM and the CC50 (SF-268; [19]) was > 100 µM. The TGI (SF-268; read-out: pTGI) was > 100 µM, the growth at 1 µM (SNB-19 [1]) was 88% and the growth at 0.01 µM [2] was 92%. The growth at 10 µM (PC-3) was 66%, the growth at 1 µM (MDA-MB-231 [3]) was 78% and the GI50 (SK-OV-3; read-out: GI50) was 2.89 µM. For the same molecule, the CC50 (SK-OV-3; [18]) was > 100 µM, the TGI (SK-OV-3; read-out: TGI) was 9.9 µM and the GI50 (SK-OV-3; read-out: pGI50 (converted)) was 2.88 µM. The CC50 (SK-OV-3; [19]) was > 100 µM, the TGI (SK-OV-3; read-out: pTGI (converted)) was 10 µM and the growth at 0.01 µM (SW-620) was 96%. For the same molecule, the GI50 ([4]; read-out: GI50) was 3.66 µM, the CC50 [4, 18] was > 100 µM and the TGI ([4]; read-out: TGI) was > 100 µM. For the same molecule, the GI50 ([4]; read-out: pGI50 (converted)) was 3.63 µM, the CC50 [4, 19] was > 100 µM and the TGI ([4]; read-out: pTGI) was > 100 µM. For the same molecule, the GI50 (DU-145; read-out: GI50) was 58.4 µM, the CC50 (DU-145; [18]) was > 100 µM and the TGI (DU-145; read-out: TGI) was > 100 µM. The GI50 (DU-145; read-out: pGI50 (converted)) was 58.9 µM, the CC50 (DU-145; [19]) was > 100 µM and the TGI (DU-145; read-out: pTGI) was > 100 µM. The growth at 10 µM (T47D) was 14%, the GI50 ([5]; read-out: GI50) was > 100 µM and the CC50 [5, 18] was > 100 µM. The TGI ([5]; read-out: TGI) was > 100 µM, the GI50 ([5]; read-out: pGI50 (converted)) was > 100 µM and the CC50 [5, 19] was > 100 µM. The TGI ([5]; read-out: pTGI) was > 100 µM, the growth at 0.1 µM [6] was 100% and the growth at 100 µM [7] was 18%. It also gave a growth at 0.1 µM (NCI-H460) of 99%, a growth at 1 µM [8] of 101% and a growth at 0.1 µM [9] of 80%. For the same molecule, the growth at 1 µM (K562) was 92%, the growth at 0.1 µM (U-251) was 99% and the growth at 0.1 µM (SNB-75 [10]) was 81%. For the same molecule, the GI50 (MDA-MB-231 [11]; read-out: GI50) was 4.21 µM, the LC50 (MDA-MB-231 [11]; read-out: LC50) was > 100 µM and the TGI (MDA-MB-231 [11]; read-out: TGI) was > 100 µM. For the same molecule, the GI50 (MDA-MB-231 [11]; read-out: pGI50 (converted)) was 4.17 µM, the LC50 (MDA-MB-231 [11]; read-out: pLC50 (converted)) was > 100 µM and the TGI (MDA-MB-231 [11]; read-out: pTGI) was > 100 µM. The growth at 0.1 µM (IGROV-1 [12]) was 78%, the growth at 10 µM [13] was 88% and the growth at 1 µM (RPMI-8226) was 90%. The growth at 100 µM (SNB-75 [14]) was -43%, the growth at 0.01 µM (IGROV-1 [15]) was 94% and the growth at 1 µM [16] was 80%. The growth at 0.1 µM (SNB-19 [17]) was 93%.
